One block for each molecule: values may come before it.
Assays:
[1] = target: UBE2F^NAc, N-terminally acetylated UBE2F (human) (UniProt Q969M7); test: ITC
[2] = target: DCNL1^P (DCNL1 PONY domain) (Homo sapiens, UniProt Q96GG9); test: ITC binding to DCNL1 PONY domain; settings: full-length UBE2F protein, pH 7.0, 16 °C
How it was run: (§1)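 Buffer-matched by NAP-5 desalting into 25 mM HEPES, 125 mM NaCl, 1 mM BME, pH 7.0. N-terminally acetylated UBE2F in cell at 100 µM final, 16 °C. PONY domain (1 mM) injected as 2.5 µl, 5 s injections at 3 min intervals. Heats and Kd from fits of integrated data. At least two independent runs; values from one run.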

[3] = target: DCNL2^P (DCNL2 PONY domain) (Homo sapiens, UniProt Q6PH85); test: ITC binding to DCNL2 PONY domain; settings: full-length UBE2F protein, pH 7.0, 16 °C
How it was run: as §1

[4] = target: T1, DCNL4^P (DCNL4 PONY domain) (Homo sapiens, UniProt Q92564); test: ITC binding to DCNL4 PONY domain; settings: full-length UBE2F protein, pH 7.0, 16 °C
T1 sequence (Q92564 101-287 limits assumed): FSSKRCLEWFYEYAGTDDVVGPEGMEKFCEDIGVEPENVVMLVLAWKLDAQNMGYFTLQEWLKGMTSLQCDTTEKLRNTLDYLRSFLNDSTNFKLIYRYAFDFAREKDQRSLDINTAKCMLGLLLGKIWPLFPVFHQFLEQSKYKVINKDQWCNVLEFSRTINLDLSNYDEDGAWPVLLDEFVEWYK
How it was run: as §1

[5] = target: T2, DCNL5^P (DCNL5 PONY domain) (Homo sapiens, UniProt Q9BTE7); test: ITC binding to DCNL5 PONY domain; settings: full-length UBE2F protein, pH 7.0, 16 °C
T2 sequence (Q9BTE7 46-232 limits assumed): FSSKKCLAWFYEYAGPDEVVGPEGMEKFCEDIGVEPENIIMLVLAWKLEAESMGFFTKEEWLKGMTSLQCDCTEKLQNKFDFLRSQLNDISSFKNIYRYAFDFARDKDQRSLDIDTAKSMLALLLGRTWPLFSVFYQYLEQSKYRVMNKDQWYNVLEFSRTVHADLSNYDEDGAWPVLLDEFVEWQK
How it was run: as §1

Sequence of DCNL2^P (DCNL2 PONY domain) (Q6PH85 60-248 limits assumed): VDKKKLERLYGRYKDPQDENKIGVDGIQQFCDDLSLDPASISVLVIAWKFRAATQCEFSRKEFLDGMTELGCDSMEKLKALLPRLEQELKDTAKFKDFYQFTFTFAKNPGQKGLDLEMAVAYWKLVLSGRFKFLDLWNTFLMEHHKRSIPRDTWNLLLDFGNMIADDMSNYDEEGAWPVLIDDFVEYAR
Sequence of DCNL1^P (DCNL1 PONY domain) (Q96GG9 60-248 limits assumed): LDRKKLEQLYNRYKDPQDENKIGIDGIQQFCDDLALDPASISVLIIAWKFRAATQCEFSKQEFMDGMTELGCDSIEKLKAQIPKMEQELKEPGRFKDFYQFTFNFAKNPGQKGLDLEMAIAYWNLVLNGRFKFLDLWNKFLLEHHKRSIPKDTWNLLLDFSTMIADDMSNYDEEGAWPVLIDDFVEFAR

fold decrease in binding against DCNL3^P [1]: 5 fold
Molecule: DCNL2 PONY domain (DCNL2^P) (from UniProt Q6PH85 62-259) (domain or fragment)

Kd [1]: 1000 nM
Molecule: DCNL3 PONY domain (DCNL3^P) (from UniProt Q8IWE4 86-304) (domain or fragment)

fold decrease in binding against DCNL3^P [1]: 5 fold
Molecule: DCNL1 PONY domain (DCNL1^P) (from UniProt Q96GG9 62-259) (domain or fragment)

fold decrease in binding relative to DCNL3^P [2]: 5 fold | fold decrease in binding relative to DCNL3^P [3]: 5 fold | Kd [4]: too high for us to measure | Kd [5]: too high for us to measure
B1: UBE2F^NAc: N-terminally acetylated human UBE2F, NEDD8 E2, expressed in insect cells (protein)
chain: MLTLASKLKRDDGLKGSRTAATASDSTRRVSVRDKLLVKEVAELEANLPCTCKVHFPDPNKLHCFQLTVTPDEGYYQGGKFQFETEVPDAYNMVPPKVKCLTKIWHPNITETGEICLSLLREHSIDGTGWAPTRTLKDVVWGLNSLFTDLLNFDDPLNIEAAEHHLRDKEDFRNKVDDYIKRYAR
modifications: N-terminal methionine retained and N-terminally acetylated; left off: His tag, C-terminal, state not stated

binding (ITC) [2]: could not measure binding | binding (ITC) [3]: could not measure binding | Kd [4]: could not measure binding | Kd [5]: could not measure binding
B2: unacetylated UBE2F: UBE2F prepared in E. coli as SUMO fusion, unacetylated N-terminal Met (protein)
chain: B1 chain
modifications: left off: SUMO, N-terminal, cleaved

From PMC3786212 (Structure (London, England : 1993), 2012)
